Assay results from paper PMC2808126 (Molecular cancer therapeutics, 2009).
Read-outs that look alike come from different tables or passages of the source.

Experiments:
[1] = tested on: phosphorylated Bad^Ser112 in C4-2B cells; experiment: Western blot of phospho-Bad Ser112; format: cell-based, human; conditions: increasing doses, 5 hours
Summary of the method: (§1)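 Cells (22Rv1, C4-2B or the paclitaxel-resistant 22Rv1 subline) treated with increasing doses of test compound for 5 h. Lysates immunoblotted for phospho-Bad Ser112 and total Bad, with β-actin as loading control.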

LNCaP cells = experiment: ATP viability assay; format: cell-based; conditions: Homo sapiens, 72 h, read-out: approximate IC50, cell viability
Summary of the method: (§2)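 Lines kept in RPMI 1640 with 10% FBS, except LAPC-4 in Iscove's medium with 5% FBS. About 1,000 cells/well plated in 384-well plates in 1% serum. Test compound added next day at increasing concentrations. For 22Rv1, agents given alone or combined for 48 h, or taxanes for 72 h. Other lines treated 72 h. ATPlite luminescence read, replicate wells averaged, approximate IC50 estimated.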

[2] = tested on: MDR1 activity in 22Rv1-T cells; experiment: Multidrug resistance assay; format: cell-based, human; conditions: 15 minutes; for fluorescent calcein retention (MDR1 efflux activity): single agent
[3] = tested on: phospho-p21^Thr145 in 22Rv1 cells; experiment: Western blot of phospho-p21 Thr145; format: cell-based, human
[4] = tested on: phosphorylated Bad^Ser112 in 22Rv1 cells; experiment: Western blot of phospho-Bad Ser112; format: cell-based, human; conditions: 22Rv1, increasing doses, 5 hours
Summary of the method: as §1

22Rv1 cells [5] = experiment: Caspase-3 fluorometric protease assay; format: cell-based, human; conditions: 22Rv1, increasing concentrations, 24 hours
Summary of the method: (§3)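 Cells held overnight in 1% serum, then exposed to increasing concentrations of test compound for 24 h. Apoptosis measured as caspase-3 activity with a fluorometric protease assay kit. Activity expressed relative to untreated samples.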

22Rv1-Pim1 cells [6] = experiment: Caspase-3 fluorometric protease assay; format: cell-based; conditions: Homo sapiens, 22Rv1, read-out: fold induction of apoptosis (caspase-3) in 22Rv1-Pim1 compared to 22Rv1
[7] = tested on: phospho-p21^Thr145 in C4-2B cells; experiment: Western blot of phospho-p21 Thr145; format: cell-based, human; conditions: 5 hour treatment
Summary of the method: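 C4-2B cells, kept in RPMI 1640 with 10% FBS, treated 5 h with increasing concentrations of test compound. Western blot probed for phospho-p21 Thr145 and total p21, with β-actin as loading control.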

[8] = tested on: p-p21^Thr145 in 22Rv1-Pim1 cells; experiment: Western blot of phospho-p21 Thr145; format: cell-based, human; conditions: 22Rv1-Pim1, 1μM, 2 hours
LAPC-4 cells = experiment: ATP viability assay; format: cell-based; conditions: Homo sapiens, LAPC4, 72 h, read-out: approximate IC50, cell viability
Summary of the method: as §2

PC3 cells = experiment: ATP viability assay; format: cell-based; conditions: Homo sapiens, PC-3, 72 h, read-out: approximate IC50, cell viability
Summary of the method: as §2

DU145 cells = experiment: ATP viability assay; format: cell-based; conditions: Homo sapiens, DU-145, 72 h, read-out: approximate IC50, cell viability
Summary of the method: as §2

[9] = tested on: phosphorylated Bad^Ser112 in 22Rv1-T cells; experiment: Western blot of phospho-Bad Ser112; format: cell-based, human; conditions: 5 hours
Summary of the method: as §1

22Rv1-T cells [10] = experiment: Caspase-3 fluorometric protease assay; format: cell-based, human
22Rv1 cells [11] = experiment: Cell cycle analysis by flow cytometry; format: cell-based, human; conditions: 24 hours, untreated 60%
[12] = tested on: MDR1 mRNA in 22Rv1-T cells; experiment: Quantitative real-time RT-PCR of MDR1; format: cell-based, human; conditions: 22Rv1-T (Supplementary Fig. 3b)
22Rv1-T cells [13] = experiment: ATP viability assay; format: cell-based, human; conditions: for cell viability response: 22Rv1-T, time course to 72 hours; for IC50: Homo sapiens, 72 h
Summary of the method: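 Paclitaxel-resistant 22Rv1 subline made by serial passage over about 4 months in rising paclitaxel (0-400ng/ml), then maintained in 5ng/ml paclitaxel. About 1,000 cells/well plated in 1% serum in 384-well plates. Next day, taxanes or test compound added alone, or combined with paclitaxel, for up to 72 h. ATPlite luminescence read, replicate wells averaged.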

C4-2B cells [14] = experiment: Caspase-3 fluorometric protease assay; format: cell-based, human; conditions: increasing concentrations, 24 hours
Summary of the method: as §3

RWPE2-W99 cells = experiment: ATP viability assay; format: cell-based; conditions: Homo sapiens, Keratinocyte, 72 h, read-out: approximate IC50, cell viability
Summary of the method: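 RWPE2-W99 kept in Keratinocyte Serum Free Medium with bovine pituitary extract and human recombinant EGF. About 1,000 cells/well plated in 384-well plates in complete medium. Test compound added next day at increasing concentrations for 72 h. Viability read by ATPlite luminescence, replicate wells averaged, approximate IC50 estimated.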

22Rv1 cells [15] = experiment: ATP viability assay; format: cell-based; conditions: Homo sapiens; for IC50: 22Rv1, 72 h, read-out: approximate IC50, cell viability (taxanes)
Summary of the method: as §2

22Rv1-Pim1 cells [16] = experiment: ATP viability assay; format: cell-based, human; conditions: 72 hours
C4-2B cells [17] = experiment: ATP viability assay; format: cell-based; conditions: Homo sapiens, 72 h, read-out: approximate IC50, cell viability
Summary of the method: as §2

C4-2B cells [18] = experiment: Cell cycle analysis by flow cytometry; format: cell-based, human; conditions: 24 hours, untreated 72%
[19] = 22Rv1, 48 h, read-out: cell viability
[20] = read-out: IC50, cell viability (taxanes)

## CN1CCC(CNc2ccc3ncc(-c4cccc(OC(F)(F)F)c4)n3n2)CC1 [SGI-1776]
[1]
  phosphorylated Bad^Ser112 protein levels: dose-dependent decrease
LNCaP cells
  IC50: ~5 µM
[2]; paclitaxel combined with SGI-1776
  fluorescent calcein accumulation, combination: did not further enhance
[2]
  fluorescent calcein retention (MDR1 efflux activity): dose-dependent increase
[3]; 22Rv1, 1μM, 2 hours
  effect on p-p21^Thr145 abundance: minimal, if any, effect
[3]; 22Rv1, 5 hour treatment
  concentration of maximal inhibition of phospho-p21^Thr145: 5 µM
[3]; parental 22Rv1 (Fig. 3a)
  concentration at which significant decrease in p-p21^Thr145 was first observed: 2.5 to 5 µM
[4]
  phosphorylated Bad^Ser112 protein levels: dose-dependent decrease
22Rv1 cells [5]
  caspase-3 activity levels: dose-dependent increase
22Rv1-Pim1 cells [6]
  fold induction at 2.5 µM: 1.6
[7]
  concentration of maximal inhibition of phospho-p21^Thr145: 7.5 µM
[8]
  effect on p-p21^Thr145 abundance: dramatic inhibition
LAPC-4 cells
  IC50: > 10 µM
PC3 cells
  IC50: ~3 µM
DU145 cells
  IC50: ~8 µM
[9]
  concentration of maximal inhibition of phosphorylated Bad^Ser112: 5 to 7.5 µM
22Rv1-T cells [10]; 2.5μM SGI-1776, 24 hours
  increase of caspase-3 activity compared to untreated cells: 1.42 fold
22Rv1-T cells [10]; 2.5μM SGI-1776, 24 hours, ± 3
  caspase-3 activity relative to untreated (100%): 142%
22Rv1-T cells [10]; 2.5μM SGI-1776 combined with 50nM paclitaxel, 24 hours
  increase of caspase-3 activity compared to untreated cells: 2.7 fold
22Rv1-T cells [10]; 2.5μM SGI-1776 combined with 50nM paclitaxel, 24 hours, ± 8, p<0.0001
  caspase-3 activity relative to untreated (100%): 269%
22Rv1 cells [11]; 22Rv1, 2.5μM
  percentage of cells in the G1 phase: 70% ± 2.00
22Rv1 cells [11]; 22Rv1, 7.5μM
  percentage of cells in the G1 phase: 81% ± 1.17
[12]
  MDR1 mRNA expression levels: did not alter
22Rv1-T cells [13]; 2.5μM SGI-1776 alone
  cell viability response: minimal response
22Rv1-T cells [13]; read-out: approximate IC50, cell viability
  IC50: ~5 µM
C4-2B cells [14]
  caspase-3 activity levels: dose-dependent increase
RWPE2-W99 cells
  IC50: ~9 µM
22Rv1 cells [15]; [19]
  viability at 2.5 µM: 63%
22Rv1-Pim1 cells [16]
  reduction in IC50 in 22Rv1-Pim1 compared to 22Rv1, cell viability: ~3 fold
C4-2B cells [17]
  IC50: ~4 µM
C4-2B cells [18]; 2.5μM
  percentage of cells in the G1 phase: 81% ± 1.24
C4-2B cells [18]; 7.5μM
  percentage of cells in the G1 phase: 95% ± 0.16

## CC(=O)O[C@@]12CO[C@@H]1C[C@H](O)[C@@]1(C)C(=O)[C@H](O)C3=C(C)[C@@H](OC(=O)[C@H](O)[C@@H](NC(=O)OC(C)(C)C)c4ccccc4)C[C@@](O)([C@@H](OC(=O)c4ccccc4)[C@H]21)C3(C)C [docetaxel]
22Rv1-T cells [13]; [20]
  IC50: > 0.1 µM
22Rv1 cells [15]
  IC50: ~0.0025 µM

## CC(=O)O[C@H]1C(=O)[C@@]2(C)[C@H]([C@H](OC(=O)c3ccccc3)[C@]3(O)C[C@H](OC(=O)[C@H](O)[C@@H](NC(=O)c4ccccc4)c4ccccc4)C(C)=C1C3(C)C)[C@]1(OC(C)=O)CO[C@@H]1C[C@@H]2O [paclitaxel]
[2]
  fluorescent calcein retention (MDR1 efflux activity): no different from the untreated cells
22Rv1-T cells [10]; increasing doses of paclitaxel alone, 24 hours
  change in caspase-3 levels: lack of change
22Rv1-T cells [13]; 50nM paclitaxel alone
  cell viability response: does not respond
22Rv1-T cells [13]; [20]
  IC50: > 0.1 µM
22Rv1 cells [15]; [19]
  viability at 0.0025 µM: 62.6%
22Rv1 cells [15]
  IC50: ~0.0045 µM
